# Key:
# TgPPT1 = experiment: Inhibition of recombinant TgPPT1, turnover of 4MU-octanoate; format: biochemical, Toxoplasma gondii; conditions: recombinant enzyme, 4MU-octanoate substrate; result in words
# Outline: (§1)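 Purified full-length N-terminal His6 enzyme from E. coli, 50 nM final, with 10 μM test compound in 20 mM HEPES, 150 mM NaCl, 10 mM CHAPS, pH 7.4, at 37°C. 4MU-octanoate hydrolysis followed by fluorescence. Initial rates taken from a linear fit, in triplicate, normalized to DMSO control and expressed as percent inhibition.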
# TgASH2 = experiment: Inhibition of recombinant TgASH2, turnover of 4MU-octanoate; format: biochemical, Toxoplasma gondii; conditions: recombinant enzyme, 4MU-octanoate substrate; result in words
# Outline: as §1
# TgASH4 = experiment: Gel-based competitive FP-TAMRA labeling of recombinant TgASH4; format: binding, Toxoplasma gondii; conditions: recombinant enzyme, gel-based FP-TAMRA competition; result in words
# Outline: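 Full-length N-terminal His6 enzyme, expressed in E. coli BL21-CodonPlus(DE3)-RIL (0.5 mM IPTG, 16 h, 19°C) and purified. 300 ng enzyme pre-incubated with DMSO or test compound (10 μM) for 30 min on ice, then labeled with FP-TAMRA for 30 min at 37°C. Quenched in reducing SDS buffer, resolved by SDS-PAGE, fluorescence-scanned (532 nm laser, 610 nm filter). Residual labeling expressed as percent inhibition versus DMSO.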
# TgASH3 = experiment: Inhibition of recombinant TgASH3, turnover of 4MU-octanoate; format: biochemical, Toxoplasma gondii; conditions: recombinant enzyme, 4MU-octanoate substrate; result in words
# Outline: as §1
# [1] = system: T. gondii tachyzoites in HFFs; experiment: Rosette formation assay; format: cell-based, Toxoplasma gondii; conditions: 10 μM dose, wild-type parasites in HFFs, 24 h
# Outline: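 Freshly egressed wild-type tachyzoites pre-treated with DMSO or 10 μM test compound were grown 24 h on confluent HFF coverslips (DMEM, 10% serum complex, 37°C, 5% CO2). Cells were PFA-fixed, Triton-permeabilized, BSA-blocked, stained with anti-Toxo-FITC (1:1000, overnight, 4°C), DAPI-mounted and imaged by confocal microscopy.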
SMILES,inhibitory activity against recombinant TgPPT1 (TgPPT1),inhibition of TgASH2 (TgASH2),inhibition of TgASH4 (TgASH4),inhibition of TgASH3 (TgASH3),rosette formation inside the host cell [1]
O=C(O)c1cccc(NC(=S)Nc2ccc3c(Cl)c(OCCBr)oc(=O)c3c2)c1 [JCP342],significant inhibitory activity,–,–,–,–
O=c1oc(OCCBr)c(Cl)c2ccc(NC(=S)Nc3ccccc3)cc12 [JCP343],virtually no activity,potent inhibitors,potent inhibitors,potent inhibitors,–
CCCCCCCCCCC[C@@H](C[C@@H]1OC(=O)[C@H]1CCCCCC)OC(=O)[C@H](CC(C)C)NC=O [Orlistat],–,–,–,–,disordered rosettes
